Experimental data as given in ChEMBL document CHEMBL1124612, “Synthesis and structure-activity relationships of a series of anxioselective pyrazolopyridine ester and amide anxiolytic agents” (J Med Chem, 1989).
The source made the active and inactive calls. No cut-off for these calls is given here.

Key:
Rattus norvegicus [1] = assay: Minimum effective dose (ip) tested for its anxiolytic activity in rat using the shock-induced suppression of drinking (SSD) test; NS is No Significant activity at 50 mg/Kg; format: functional, organism-based
Summary of the method: (§1)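 Shock-induced suppression of drinking (Vogel-type conflict) in rats, with compounds given intraperitoneally at one or more dose levels, 8 rats per dose. MED is the lowest dose giving a significant increase (p < 0.05, Student's t test) in the mean number of shocks taken versus vehicle control.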

[2] = system: GABA-A receptor; anion channel; assay: Inhibition of [3H]flunitrazepam binding to GABA-A benzodiazepine receptor of rat cerebral cortex (Not Significant at 5000 nM); format: tissue-based
Summary of the method: (§2)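 Rat cerebral cortex membranes were incubated with [3H]flunitrazepam in the presence of the test agent at a single concentration (nM), run in triplicate with under 7% variation between values. Binding is reported as % inhibition of [3H]flunitrazepam binding.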

Rattus norvegicus [3] = assay: Minimum effective dose (ip) tested for its anxiolytic activity in rat using the shock-induced suppression of drinking (SSD) test.; format: functional; settings: read-out: MED; summary of the method: as §1
[4] = target: GABA-A receptor; anion channel; assay: (§3) Inhibition of [3H]flunitrazepam binding to GABA-A benzodiazepine receptor of rat cerebral cortex; format: tissue-based
[5] = system: GABA-A receptor; anion channel; assay: Inhibition of [3H]flunitrazepam binding to GABA-A benzodiazepine receptor of rat cerebral cortex at 500 nM; format: tissue-based; summary of the method: as §2
Rattus norvegicus [6] = assay: Minimum effective dose (po) tested for its anxiolytic activity in rat using the shock-induced suppression of drinking (SSD) test.; format: functional; settings: read-out: MED
Summary of the method: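 Rats (n = 8 per dose) were dosed orally at one or more levels and then run in the shock-induced suppression of drinking conflict test. MED is the dose producing a significant rise (p < 0.05, Student's t test) in mean shocks accepted relative to vehicle-treated controls.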

[7] = target: T1, GABA-A receptor; anion channel (Rattus norvegicus) (UniProt O09028+P15431+P18506+P18508+P19969+P20236+P23574+P23576+P28471+P28473+P30191+P62813+P63079+P63138+Q91ZM7+Q9ES14); assay: Displacement of [3H]flunitrazepam from GABA-A benzodiazepine receptor of rat cerebral cortex at 500 nM; format: tissue-based; summary of the method: as §2
Rattus norvegicus [8] = assay: Minimum effective dose (ip) tested for its anxiolytic activity in rat using the shock-induced suppression of drinking (SSD) test; NS is No Significant activity at 25 mg/Kg; format: functional, organism-based; summary of the method: as §1
[9] = target: T1, GABA-A receptor; anion channel (Rattus norvegicus); assay: Displacement of [3H]flunitrazepam from GABA-A benzodiazepine receptor of rat cerebral cortex at 5000 nM; format: tissue-based; summary of the method: as §2
[10] = target: GABA-A receptor; anion channel; assay: Inhibition of [3H]flunitrazepam binding to GABA-A benzodiazepine receptor of rat cortex
Rattus norvegicus [11] = species: Rattus norvegicus; assay: Compound was tested for activity against ethanol-induced impairment of rota rod performance in rat.; format: functional
Rattus norvegicus [12] = assay: Compound was tested in vivo for activity to induce sedation or ataxia in rat using rotarod test; format: functional
[13] = Ethanol interaction ratio (EIR) of the compound.; format: ADME
Summary of the method: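 Ratio computed as rat rotorod ED50 for drug given with ethanol (mg/kg) divided by the SSD minimum effective dose (mg/kg), both orally. The SSD MED is the lowest dose (N=8/dose) giving a significant rise (p < 0.05, Student's t test) in mean shocks taken versus vehicle in the rat shock-induced suppression of drinking test.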

Rattus norvegicus [14] = species: Rattus norvegicus; assay: Sedative liability index (SLI) to indicate the separation between the anxiolytic and ataxic doses in rats; format: functional
Summary of the method: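 Ratio computed as rat rotorod ED50 (mg/kg) divided by the SSD minimum effective dose (mg/kg), with both given orally. The SSD MED is the lowest dose (N=8/dose) giving a significant increase (p < 0.05, Student's t test) in mean shocks taken over vehicle control in the rat shock-induced suppression of drinking test.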

[15] = target: GABA-A receptor; anion channel; assay: Inhibition of [3H]flunitrazepam binding to GABA-A benzodiazepine receptor of rat cerebellum; format: tissue-based
Rattus norvegicus [16] = assay: Compound was tested in vivo for antagonistic activity against metrazole-induced convulsions in rat; format: functional
Monkey = assay: Compound was tested for activity using primate conflict test in monkey.; format: functional; settings: Cercopithecidae, in Primates; read-out: MED
[17] = target: T1, GABA-A receptor; anion channel (Rattus norvegicus); assay: Displacement of [3H]flunitrazepam from GABA-A benzodiazepine receptor of rat cerebral cortex at 50 nM; format: tissue-based; summary of the method: as §2
[18] = target: T1, GABA-A receptor; anion channel (Rattus norvegicus); assay: Displacement of [3H]flunitrazepam from GABA-A benzodiazepine receptor of rat cerebral cortex at 800 nM; format: tissue-based; summary of the method: as §2
Rattus norvegicus [19] = species: Rattus norvegicus; assay: Compound was tested for activity against ethanol-induced impairment of rotarod performance in rat.; format: functional
Rattus norvegicus [20] = assay: Minimum effective dose (ip) tested for its anxiolytic activity in rat using the shock-induced suppression of drinking (SSD) test; NS is No Significant activity at 25 mg/KG; format: functional, organism-based; summary of the method: as §1
Rattus norvegicus [21] = assay: Minimum effective dose (ip) tested for its anxiolytic activity in rat using the shock-induced suppression of drinking (SSD) test; NS is No Significant activity at 5 mg/Kg; format: functional, organism-based; summary of the method: as §1
[22] = target: GABA-A receptor; anion channel; assay: as §3; format: tissue-based; remark: listed apart in the source
Summary of the method: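 [3H]Flunitrazepam displacement from rat cerebral cortex benzodiazepine receptors, run in triplicate with under 7% variation between values. IC50 is the concentration (nM) giving half-maximal inhibition of binding, determined from three or more concentrations.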

Compound: CCCCCn1ncc2c(N)c(C(=O)O)c(C)nc21
- minimal effective dose (Rattus norvegicus [1]): inactive
- IC50 [2]: Not Active

Compound: CCNc1c(C(=O)OCC)c(C)nc2c1cnn2CC
- minimal effective dose (Rattus norvegicus [3]): 25 mg/kg
- IC50 [2]: Not Active

Compound: CCCCCn1ncc2c(N)c(C(=O)Nc3ccccc3)cnc21
- IC50 [4]: 790 nM
- minimal effective dose (Rattus norvegicus [3]): 50 mg/kg

Compound: CCCCCn1ncc2c(O)c(C(=O)OCC)c(C)nc21
- IC50 [5]: Not Active
- minimal effective dose (Rattus norvegicus [1]): inactive

Compound: C#CCN(CC#C)C(=O)c1cnc2c(cnn2CCCCC)c1N
- minimal effective dose (Rattus norvegicus [6]): 12.5 mg/kg
- IC50 [5]: Not Active

Compound: CCOC(=O)c1c(C)nc2c(cnn2CCC(C)(C)C)c1N
- inhibition [7]: 38%
- minimal effective dose (Rattus norvegicus [1]): inactive

Compound: CCOC(=O)c1c(C)nc2c(cnn2CCCC(C)(C)C)c1N
- IC50 [4]: 404 nM
- NS (Rattus norvegicus [8]): inactive

Compound: CCCCCn1ncc2c(N)cc(C)nc21
- minimal effective dose (Rattus norvegicus [1]): inactive
- inhibition [9]: 13%

Compound: CCCCCn1ncc2c(N)c(C(=O)OC(C)C)c(C)nc21
- minimal effective dose (Rattus norvegicus [6]): 50 mg/kg
- inhibition [9]: 48%

Compound: CCCCCn1ncc2c(N)c(C(=O)OCCC3CC3)c(C)nc21
- IC50 [4]: 51 nM
- minimal effective dose (Rattus norvegicus [3]): 50 mg/kg

Compound: C=CCNC(=O)c1cnc2c(cnn2CCC#CC)c1N
- minimal effective dose (Rattus norvegicus [6]): 0.8 mg/kg
- IC50 [10]: 81 nM
- IC50 [4]: 81 nM
- ED50 (Rattus norvegicus [11]): 3.1 mg/kg
- ED50 (Rattus norvegicus [12]): 25.1 mg/kg
- EIR [13]: 3.9
- SLI (Rattus norvegicus [14]): 31.4
- IC50 [15]: 19 nM
- ED50 (Rattus norvegicus [16]): 1 mg/kg
- minimal effective dose (Monkey): 3.1 mg/kg

Compound: C=CCNC(=O)c1c(C)nc2c(cnn2CCCCC)c1N
- minimal effective dose (Rattus norvegicus [6]): 50 mg/kg
- inhibition [17]: 0%

Compound: C=CCNC(=O)c1cnc2c(cnn2CCC#CC)c1NC(=O)CC
- minimal effective dose (Rattus norvegicus [6]): 1.6 mg/kg
- inhibition [7]: 28%

Compound: CCOC(=O)c1c(C)nc2c(cnn2CC)c1N(C)C
- inhibition [18]: 13%
- MED (Rattus norvegicus [8]): inactive

Compound: CCCCCn1ncc2c(N)c(C(=O)OCCC)c(C)nc21
- IC50 [4]: 50 nM
- minimal effective dose (Rattus norvegicus [3]): 25 mg/kg

Compound: CCCCCn1ncc2c(N)c(C(=O)OCc3ccccc3)c(C)nc21
- IC50 [4]: 100 nM
- MED (Rattus norvegicus [8]): inactive

Compound: CN1C(=O)CN=C(c2ccccc2)c2cc(Cl)ccc21 [DIAZEPAM]
- ED50 (Rattus norvegicus [19]): 2.5 mg/kg
- minimal effective dose (Rattus norvegicus [6]): 5 mg/kg
- ED50 (Rattus norvegicus [12]): 10.2 mg/kg
- EIR [13]: 0.5
- SLI (Rattus norvegicus [14]): 2
- ED50 (Rattus norvegicus [16]): 8.4 mg/kg
- minimal effective dose (Monkey): 1.6 mg/kg

Compound: C=CCOC(=O)c1c(C)nc2c(cnn2CC=C(C)C)c1N
- IC50 [4]: 6.4 nM
- MED (Rattus norvegicus [20]): inactive

Compound: CCCn1ncc2c(N)c(C(=O)OCC)c(C)nc21
- IC50 [4]: 410 nM
- minimal effective dose (Rattus norvegicus [3]): 80 mg/kg

Compound: C=C(C)COC(=O)c1c(C)nc2c(cnn2CCCCC)c1N
- IC50 [4]: 69 nM
- MED (Rattus norvegicus [8]): inactive

Compound: CCCCCn1ncc2c(N)c(C(=O)OCC)cnc21
- MED (Rattus norvegicus [8]): inactive

Compound: CCCNc1c(C(=O)OCC)c(C)nc2c1cnn2CC
- IC50 [2]: Not Active
- MED (Rattus norvegicus [21]): inactive

Compound: CCCCCn1ncc2c(N)c(C(=O)OCCCC)c(C)nc21
- IC50 [4]: 113 nM
- minimal effective dose (Rattus norvegicus [3]): 50 mg/kg

Compound: C=CCOC(=O)c1c(C)nc2c(cnn2CCC(C)C)c1N
- minimal effective dose (Rattus norvegicus [6]): 50 mg/kg
- IC50 [4]: 13 nM

Compound: C=CCNC(=O)c1cnc2c(cnn2CCCCC)c1O
- minimal effective dose (Rattus norvegicus [6]): 50 mg/kg
- IC50 [5]: Not Active

Compound: C=CCCOC(=O)c1c(C)nc2c(cnn2CCCCC)c1N
- IC50 [4]: 174 nM
- MED (Rattus norvegicus [1]): inactive

Compound: C#CCCCn1ncc2c(N)c(C(=O)NCC=C)cnc21
- minimal effective dose (Rattus norvegicus [6]): 6.3 mg/kg
- IC50 [22]: 9.3 nM
